14 compounds from PubChem BioAssay AID2611 (Broad Institute, 2010) can be followed below.

pEC50: −log10 of the molar value.

The subject of this experiment is BJeLR fibroblasts viability, Alamar Blue fluorescence, 48 h. Put plainly: cytotoxicity toward RAS-dependent BJ-TERT fibroblasts, dose response, cell-based, alamar blue fluorescence, powder samples (AID 2611). A digest of the protocol:
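Read-out: viable cell number from alamar blue conversion signal. Compound dosing: twofold serial dilution series, 0.01 to 5.33 µg/mL compound. Times: 48 h compound exposure, then ~16 h alamar blue incubation. Measured by: Alamar blue fluorescence, excitation 544 nm, emission 590 nm.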
One may read the pEC50 as the EC50 on a negative log10 scale, so that one unit is a factor of ten. Turning to `COc1cccc(N(C(=O)CCl)C(C(=O)NCCc2ccccc2)c2cccs2)c1` (centres undefined), the pEC50 was 5.49. Then `COc1ccc(N(C(=O)CCl)C(C(=O)NCCc2ccccc2)c2cccs2)cc1Cl` (centres undefined), with 5.61. On to `Nc1nc(CCl)nc(Nc2ccc3ccccc3c2)n1`, for which the pEC50 was 5.69. Then `COc1ccc(CN(CCC(c2ccccc2)c2ccc(OC(C)C)cc2)C(=O)CCl)cc1OC` (centres undefined), with 5.57; and `Cc1ccc(C2CC(c3cccs3)=NN2C(=O)CCl)cc1` (centres undefined), with 5.34. Next, `O=C(CCl)N=c1sccn1Cc1ccccc1Cl`: 4.92; `CCCCCCCN(C(=O)CCl)c1cccc(C)c1`: 5.24; `Cc1ccc(N(C(=O)CCl)C(C(=O)NC2CCCCC2)c2cccnc2)cc1C` (centres undefined): 5.64. Then `COc1ccc(N(C(=O)CCl)C(C(=O)NCCc2ccccc2)c2cccs2)cc1` (centres undefined), with 5.65. `COC(=O)[C@@H]1Cc2c([nH]c3ccccc23)C(C)(C)N1C(=O)CCl`: the pEC50 was 5.21. As to `C=CCOc1ccccc1CN(C(=O)CCl)c1ccc2c(c1)OCO2`, the pEC50 was 4.73. Take `COc1ccc(C(C(=O)NC2CCCCC2)N(C(=O)CCl)c2ccc(C)cc2)cc1` (centres undefined): the pEC50 is 5.12. Then `COc1ccc(C(C(=O)NC2CCCCC2)N(C(=O)CCl)c2cccc(Cl)c2)cc1` (centres undefined), with 5.47.

For `CCOc1ccc(Nc2nc(N)nc(CCl)n2)cc1`, the pEC50 is 5.54.
